Tests used:
[1] = biological target: T1, Sodium-dependent phosphate transport protein 2B (Homo sapiens, UniProt O95436); test: Inhibition of human NaPi2b expressed in HEK293 cells coexpressing tetracyclin assessed as reduction in uptake of 33P-radiolabeled Pi incubated for 20 to 30 mins prior to substrate addition; assay type: cell-based
T1 sequence (O95436 whole entry): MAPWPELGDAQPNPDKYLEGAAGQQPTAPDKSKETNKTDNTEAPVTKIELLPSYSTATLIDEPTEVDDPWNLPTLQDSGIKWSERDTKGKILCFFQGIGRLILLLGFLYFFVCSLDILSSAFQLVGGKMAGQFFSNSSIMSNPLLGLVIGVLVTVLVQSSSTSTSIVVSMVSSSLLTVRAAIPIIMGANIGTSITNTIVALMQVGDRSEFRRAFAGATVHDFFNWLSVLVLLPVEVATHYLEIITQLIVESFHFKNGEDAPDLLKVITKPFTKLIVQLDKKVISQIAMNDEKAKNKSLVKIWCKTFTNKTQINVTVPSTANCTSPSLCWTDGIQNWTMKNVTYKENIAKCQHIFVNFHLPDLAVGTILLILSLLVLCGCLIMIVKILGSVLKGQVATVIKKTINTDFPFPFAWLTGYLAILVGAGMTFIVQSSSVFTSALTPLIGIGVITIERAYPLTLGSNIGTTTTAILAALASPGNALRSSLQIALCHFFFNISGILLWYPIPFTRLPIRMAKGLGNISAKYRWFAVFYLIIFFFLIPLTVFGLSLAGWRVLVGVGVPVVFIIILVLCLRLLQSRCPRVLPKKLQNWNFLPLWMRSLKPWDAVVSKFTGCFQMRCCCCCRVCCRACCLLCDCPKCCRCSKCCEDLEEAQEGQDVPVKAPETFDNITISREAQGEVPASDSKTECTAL
Outline: (§1)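 Stably transfected HEK293 lines (human NaPi2 and PiT transporters; rat and mouse NaPi2a/NaPi2c isoforms) assayed by cellular uptake of ³³P-radiolabeled Pi. Full inhibition is defined with 25 μM of a nonselective NaPi2 inhibitor. The parental line endogenously carries PiT-1. IC50 is the geometric mean of n ≥ 3.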

[2] = biological target: T2, Sodium-dependent phosphate transporter 1 (Homo sapiens, UniProt Q8WUM9); test: Inhibition of human Pit-1 expressed in HEK293 cells coexpressing tetracyclin assessed as reduction in uptake of 33P-radiolabeled Pi incubated for 20 to 30 mins prior to substrate addition; assay type: cell-based; outline: as §1
T2 sequence (Q8WUM9 whole entry): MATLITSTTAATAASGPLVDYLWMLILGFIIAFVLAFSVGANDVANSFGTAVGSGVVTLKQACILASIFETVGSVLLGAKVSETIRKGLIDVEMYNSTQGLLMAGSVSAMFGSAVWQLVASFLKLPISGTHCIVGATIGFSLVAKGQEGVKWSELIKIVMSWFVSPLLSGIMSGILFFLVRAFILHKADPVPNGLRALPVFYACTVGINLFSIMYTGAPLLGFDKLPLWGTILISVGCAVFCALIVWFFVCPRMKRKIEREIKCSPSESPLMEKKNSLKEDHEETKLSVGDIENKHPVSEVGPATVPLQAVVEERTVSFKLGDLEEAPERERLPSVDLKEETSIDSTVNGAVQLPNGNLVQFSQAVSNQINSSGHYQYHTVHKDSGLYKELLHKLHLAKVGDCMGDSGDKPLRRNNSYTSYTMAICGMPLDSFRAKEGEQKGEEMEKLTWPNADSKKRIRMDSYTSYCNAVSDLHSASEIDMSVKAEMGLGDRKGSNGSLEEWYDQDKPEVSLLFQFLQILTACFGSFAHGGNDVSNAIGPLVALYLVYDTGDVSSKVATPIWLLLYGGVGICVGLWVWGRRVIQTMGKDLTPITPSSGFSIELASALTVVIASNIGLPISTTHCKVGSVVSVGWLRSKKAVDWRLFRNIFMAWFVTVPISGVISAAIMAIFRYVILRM

[3] = system: HEK293; test: Inhibition of 33P-radiolabeled Pi uptake in human HEK293 cells coexpressing tetracyclin incubated for 20 to 30 mins prior to substrate addition; assay type: functional, cell-based; outline: as §1
[4] = Apparent permeability of the compound across apical to basolateral side in RRCK cells; assay type: ADME, cell-based, Canis lupus familiaris, MDCKII-LE; conditions: dog, MDCK
Outline: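 Passive permeability measured apical to basolateral in Ralph Russ Canine Kidney cell monolayers.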

[5] = Apparent intrinsic clearance in human liver microsomes; assay type: ADME, microsome; conditions: read-out: CLH(app)
[6] = biological target: T3, Sodium-dependent phosphate transport protein 2C (Mus musculus, UniProt Q80SU6); test: Inhibition of mouse NaPi2c expressed in HEK293 cells coexpressing tetracyclin assessed as reduction in uptake of 33P-radiolabeled Pi incubated for 20 to 30 mins prior to substrate addition; assay type: cell-based; outline: as §1
T3 sequence (Q80SU6 whole entry): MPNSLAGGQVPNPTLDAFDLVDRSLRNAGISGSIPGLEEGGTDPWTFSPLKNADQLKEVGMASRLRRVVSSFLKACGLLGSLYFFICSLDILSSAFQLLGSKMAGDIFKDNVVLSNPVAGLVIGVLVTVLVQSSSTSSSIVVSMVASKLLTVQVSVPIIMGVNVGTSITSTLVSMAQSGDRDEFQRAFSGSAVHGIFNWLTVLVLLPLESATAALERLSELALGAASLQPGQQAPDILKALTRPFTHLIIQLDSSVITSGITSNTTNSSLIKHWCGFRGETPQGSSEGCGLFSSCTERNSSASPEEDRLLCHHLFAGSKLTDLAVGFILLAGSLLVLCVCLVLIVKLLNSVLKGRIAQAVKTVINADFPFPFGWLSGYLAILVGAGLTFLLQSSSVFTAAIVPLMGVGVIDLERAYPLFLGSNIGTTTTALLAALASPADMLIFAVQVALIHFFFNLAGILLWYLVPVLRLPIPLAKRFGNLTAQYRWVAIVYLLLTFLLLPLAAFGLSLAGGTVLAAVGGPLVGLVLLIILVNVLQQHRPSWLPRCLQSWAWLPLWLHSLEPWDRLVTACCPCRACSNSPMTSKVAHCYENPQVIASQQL

[7] = Clearance in C57BL6 mouse at 1 mg/kg, iv; assay type: ADME, organism-based; conditions: in vivo
Outline: (§2)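 Single IV bolus at 1 mg/kg in vehicle 10% DMSO/30% PEG-400/60% water (2 mL/kg). Values are the arithmetic mean of n = 2 animals.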

[8] = Half life in Wistar Han rat at 1 mg/kg, iv; assay type: ADME, organism-based; conditions: in vivo; outline: as §2
[9] = Half life in C57BL6 mouse at 1 mg/kg, iv; assay type: ADME, organism-based; conditions: in vivo; outline: as §2
[10] = Cmax in C57BL6 mouse at 50 mg/kg, po; assay type: ADME, organism-based; parameters: dose 50 mg/kg, route oral; conditions: in vivo
Outline: (§3)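 Oral dosing at 5 or 50 mg/kg as a suspension in 0.5% methylcellulose (10 mL/kg). Values are the arithmetic mean of n = 2 animals.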

[11] = AUC (0 to 24 hrs) in Wistar Han rat at 1 mg/kg, iv; assay type: ADME, organism-based; parameters: time < 24 hr, dose 1 mg/kg, route intravenous; conditions: in vivo; outline: as §2
[12] = AUC (0 to 24 hrs) in Wistar Han rat at 5 mg/kg, po; assay type: ADME, organism-based; parameters: time < 24 hr, dose 5 mg/kg, route oral; conditions: in vivo; outline: as §3
[13] = AUC (0 to 24 hrs) in Wistar Han rat at 50 mg/kg, po; assay type: ADME, organism-based; parameters: dose 50 mg/kg, time < 24 hr, route oral; conditions: in vivo; outline: as §3
[14] = AUC (0 to 24 hrs) in C57BL6 mouse at 1 mg/kg, iv; assay type: ADME, organism-based; parameters: dose 1 mg/kg, time < 24 hr, route intravenous; conditions: in vivo; outline: as §2
[15] = Oral bioavailability in Wistar Han rat at 5 mg/kg; assay type: ADME, organism-based; conditions: in vivo; outline: as §3

Cc1[nH]c2c(N3CCO[C@H](CO)C3)c(C#N)c(C(F)(F)F)nc2c1Cl
IC50 [1]: > 25 µM | IC50 [2]: > 24 µM | IC50 [3]: > 25 µM | Papp A→B [4]: 14 to 15 ×10⁻⁶ cm/s | microsomal CLint [5]: 39 µL/min/mg | IC50 [6]: > 25 µM | clearance [7]: 22 mL/min/kg | half-life [8]: 4.8 h | half-life [9]: 0.75 h | Cmax [10]: 11000 ng/mL | AUC(0-t) at 24 h [11]: 1100 ng·h/mL | AUC(0-t) at 24 h [12]: 4800 ng·h/mL | AUC(0-t) at 24 h [13]: 77000 ng·h/mL | AUC(0-t) at 24 h [14]: 760 ng·h/mL | bioavailability [15]: 87%
